Measurements taken from ChEMBL document CHEMBL3259535, “Synthesis, cytotoxic study and docking based multidrug resistance modulator potential analysis of 2-(9-oxoacridin-10(9H)-yl)-N-phenyl acetamides” (Eur J Med Chem, 2014).

Legend:
Format in all cases: functional, cell-based
[1] = tested on: A549; assay: Antiproliferative activity against human A549 cells after 3 days by MTT assay; conditions: A549, 72 h
Method in brief: (§1)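 Stock cells grown to confluence in DMEM with 10% inactivated FBS, penicillin, streptomycin and amphotericin B at 37 °C, 5% CO₂, then detached with trypsin-EDTA-glucose. About 10,000 cells per well were seeded; after 24 h, drug was added at five dose levels for 72 h. MTT was added for 3 h, formazan dissolved in propanol and read at 540 nm. IC50 was taken from dose-response curves, triplicate, mean ± SEM.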

[2] = tested on: MCF7; assay: Antiproliferative activity against human MCF7 cells after 3 days by MTT assay; conditions: MCF7, 72 h; method in brief: as §1
[3] = tested on: HeLa; assay: Antiproliferative activity against human HeLa cells after 3 days by MTT assay; conditions: 72 h; method in brief: as §1

O=C(Cn1c2ccccc2c(=O)c2ccccc21)Nc1ccccc1F showed an IC50 [1] of 23.3 µM, an IC50 [2] of 29.2 µM and an IC50 [3] of 25.4 µM.

Work on O=C(Cn1c2ccccc2c(=O)c2ccccc21)Nc1ccccc1 yielded an IC50 [1] of 41.4 µM, an IC50 [2] of 39.7 µM and an IC50 [3] of 43.8 µM.

With O=C(Cn1c2ccccc2c(=O)c2ccccc21)Nc1cccc(Cl)c1 the IC50 [1] was 33.3 µM, the IC50 [2] was 30.1 µM and the IC50 [3] was 29.1 µM.

O=C(Cn1c2ccccc2c(=O)c2ccccc21)Nc1ccc(Cl)cc1 gave an IC50 [1] of 34.9 µM, an IC50 [2] of 31.2 µM and an IC50 [3] of 32.3 µM.

In the case of O=C(Cn1c2ccccc2c(=O)c2ccccc21)Nc1ccccc1[N+](=O)[O-], the IC50 [1] is reported as 11.8 µM, the IC50 [2] is reported as 12.6 µM and the IC50 [3] is reported as 13.2 µM.

Molecule O=C(Cn1c2ccccc2c(=O)c2ccccc21)Nc1ccc([N+](=O)[O-])cc1 has an IC50 [1] of 19.7 µM, an IC50 [2] of 14 µM and an IC50 [3] of 17.2 µM.

Molecule Cc1ccc(NC(=O)Cn2c3ccccc3c(=O)c3ccccc32)cc1 has an IC50 [1] of 20.2 µM, an IC50 [2] of 20.1 µM and an IC50 [3] of 21.9 µM.

COc1ccc(NC(=O)Cn2c3ccccc3c(=O)c3ccccc32)cc1 gave an IC50 [1] of 16.7 µM, an IC50 [2] of 15 µM and an IC50 [3] of 19.6 µM.

Work on O=C(Cn1c2ccccc2c(=O)c2ccccc21)Nc1ccc(O)cc1 yielded an IC50 [1] of 17.4 µM, an IC50 [2] of 15.6 µM and an IC50 [3] of 22 µM.

Molecule O=C(Cn1c2ccccc2c(=O)c2ccccc21)Nc1ccc(C(F)(F)F)cc1 has an IC50 [1] of 20.5 µM, an IC50 [2] of 26.4 µM and an IC50 [3] of 23.2 µM.

In the case of O=C(Cn1c2ccccc2c(=O)c2ccccc21)Nc1cccc(C(F)(F)F)c1, the IC50 [1] is reported as 38.2 µM, the IC50 [2] is reported as 35.1 µM and the IC50 [3] is reported as 34.9 µM.

For O=C(Cn1c2ccccc2c(=O)c2ccccc21)Nc1ccccc1C(=O)O, the IC50 [1] was 7.39 µM, the IC50 [2] was 6.07 µM and the IC50 [3] was 8.8 µM.

In the case of O=C(Cn1c2ccccc2c(=O)c2ccccc21)Nc1ccc(C(=O)O)cc1, the IC50 [1] is reported as 8.8 µM, the IC50 [2] is reported as 7.12 µM and the IC50 [3] is reported as 10.7 µM.

Molecule O=C(Cn1c2ccccc2c(=O)c2ccccc21)Nc1ccc(F)cc1 has an IC50 [1] of 24.5 µM, an IC50 [2] of 27.5 µM and an IC50 [3] of 26.6 µM.

With O=C(Cn1c2ccccc2c(=O)c2ccccc21)Nc1ccc(Br)cc1 the IC50 [1] was 35.1 µM, the IC50 [2] was 33 µM and the IC50 [3] was 32.2 µM.
